This is a sample that favours compounds with a hit; in the whole collection about 1.7% have one here.
SR-BI DiI inh: mouse SR-BI HDL lipid transfer inhibition; Q61009; ldlA[mSR-BI] CHO cells, DiI-HDL uptake fluorescence, 3 h; inhibition, % at 12.5 µM; hit rate 0.96% among 320,000; AID 488896;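 active means mean replicate inhibition of at least 70% and a set share of replicates each scoring 70 or more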
Target sequence (Q61009 whole entry, looked up): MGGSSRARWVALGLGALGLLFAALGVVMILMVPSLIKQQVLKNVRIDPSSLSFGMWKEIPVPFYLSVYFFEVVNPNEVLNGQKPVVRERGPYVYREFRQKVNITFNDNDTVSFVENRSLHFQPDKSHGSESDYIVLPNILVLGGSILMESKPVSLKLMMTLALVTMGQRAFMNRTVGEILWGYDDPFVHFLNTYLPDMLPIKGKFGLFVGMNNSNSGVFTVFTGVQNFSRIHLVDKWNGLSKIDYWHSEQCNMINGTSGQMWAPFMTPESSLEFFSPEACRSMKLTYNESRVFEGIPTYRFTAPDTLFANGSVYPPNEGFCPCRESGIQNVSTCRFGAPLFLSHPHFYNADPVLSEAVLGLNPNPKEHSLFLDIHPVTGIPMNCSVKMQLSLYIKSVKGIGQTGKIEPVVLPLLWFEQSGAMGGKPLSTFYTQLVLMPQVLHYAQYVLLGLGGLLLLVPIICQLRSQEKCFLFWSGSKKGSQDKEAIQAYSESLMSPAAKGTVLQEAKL
Statin myotox sup: suppressors of simvastatin-induced myotoxicity in C2C12 myotubes; ATP luminescence, 48 h; scaled: DMSO 0, geranylgeraniol control 100; rescue of ATP level, % at 7.49 µM; hit rate 0.78% among 330,000; AID 602340;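 active means mean ATP rescue above about 67%, or every replicate alone reaching that limit, limit read from the data, passing the limit was not always enough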;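 further: myotubes were challenged with 10 µM simvastatin during compound exposure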
SR-BI uptake up: SR-BI HDL lipid transfer activation; activation, % at 12.5 µM; CHO ldlA[mSR-BI] cells, DiI-HDL uptake fluorescence, 3 h; 100 = double the neutral-control signal; hit rate 0.096% among 320,000;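 active means mean replicate activation of at least 60% and every replicate at or above 60%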
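System: LDL receptor-deficient CHO ldlA cells overexpressing murine SR-BI | Timing: 3 h uptake period with compound, 37 °C | Medium: HEPES-buffered (25 mM, pH 7.4) F12 plus 0.5% BSA | Dosing: Single-point compound dose | Signal: Bottom-read fluorescence, 550/595 nm | Read-out: Retained DiI signal reflecting DiI-HDL uptake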
Vif inh: blocks HIV Vif function. HEK293T cells, Vif self-association by quenched fluorescence, imaging, 24 h. inhibition, % at 7.49 µM. hit rate 0.35% among 340,000; in the data active means inhibition above about 50%, passing the limit was not always enough
Hits are given with their value; i = inactive; ? = inconclusive; nt = no result shown.

SMILES | SR-BI DiI inh | Statin myotox sup | SR-BI uptake up | Vif inh
C[C@H](CO)N1C[C@H](C)[C@H](CN(C)Cc2ccc(C(F)(F)F)cc2)Oc2ccc(NC(=O)CCC(F)(F)F)cc2CC1=O | nt | i | nt | nt
CO[C@H]1CN(C)C(=O)c2ccc(NC(=O)C3CCC3)cc2OC[C@@H](C)N(Cc2ccncc2)C[C@@H]1C | nt | i | nt | nt
CCOc1ccc(NC(=O)c2ccc3c(c2)N(C)CCS3)cc1 | nt | i | nt | nt
COc1ccccc1S(=O)(=O)N[C@H]1CC[C@H](CCNC(=O)C2CCCC2)O[C@H]1CO | nt | i | nt | nt
CCCCSc1nnc(-c2ccccc2)c2ccccc12 | 74 | nt | i | nt
Cc1ccc(/C=N/NC(=O)c2ccc(NC(=O)c3ccc(Cl)cc3)cc2)o1 | i | i | i | i
CCC(C)C(NC(=O)C1CCC(C)CC1)C(=O)Nc1ccc(OC)cc1OC (configuration not stated) | 79.0 | i | i | i
Cc1ccc(S(=O)(=O)N2CCOCC2)cc1C(=O)NC1CCCC1 | i | i | i | i
COc1ccccc1-n1nnnc1SCC(=O)Nc1ccccn1 | i | 72 | i | i
O=C(/C=C\Nc1ccc2c(c1)OCO2)c1cccs1 | i | i | i | 66
C[C@H]1CN([C@@H](C)CO)C(=O)c2cccc(NC(=O)c3ccncc3)c2O[C@H]1CN(C)S(=O)(=O)c1cccs1 | nt | i | nt | nt
COc1cc(NC(=O)c2ccc(OCc3c(C)noc3C)c(OC)c2)cc(OC)c1 | 86 | i | i | i
CCCn1c(/N=C/c2ccccc2O)nc2ccccc21 | i | i | i | i
C[C@H]1CN([C@@H](C)CO)C(=O)c2cc(NC(=O)NC3CCCCC3)ccc2O[C@H]1CN(C)C(=O)Nc1ccc(C(F)(F)F)cc1 | 73.8 | i | i | i
O=C(C[C@H]1CC[C@H](NC(=O)C2CC2)[C@H](CO)O1)NCC1CC1 | nt | i | nt | nt
CC1CCN(C(=O)C(C)Sc2nc(-c3ccccc3)cc(C(F)(F)F)n2)CC1 (configuration not stated) | 86.9 | nt | i | i
CCOc1cc(/C=N/Nc2nc(-c3cccc(S(=O)(=O)N4CCCC4)c3)cs2)ccc1O | 98.1 | nt | i | i
COc1ccc(OC)c(NC(=O)/C=C/c2ccccc2[N+](=O)[O-])c1 | 86.0 | nt | i | i
C[C@H]1CN([C@@H](C)CO)C(=O)c2cccc(NC(=O)Nc3ccc4c(c3)OCO4)c2O[C@@H]1CN(C)CC1CCCCC1 | nt | 86.1 | nt | nt
O=C(CSc1nnc(COc2ccc(Cl)cc2)o1)N1c2ccccc2CCc2ccccc21 | 75 | nt | i | i
O=C(Nc1ccc(F)cc1)Nc1cc(OCC(F)(F)F)cc(OCC(F)(F)F)c1 | ? | nt | i | i
C[C@H]1CN([C@@H](C)CO)C(=O)c2cccc(NC(=O)Nc3ccc(F)cc3)c2O[C@@H]1CN(C)C(=O)Nc1ccc(F)cc1 | nt | i | nt | nt
C[C@H]1CN([C@@H](C)CO)C(=O)c2cc(NC(=O)Nc3cccc4ccccc34)ccc2O[C@@H]1CN(C)Cc1ccc(C(=O)O)cc1 | nt | i | nt | nt
O=C(N/N=C/c1c(O)ccc2ccccc12)c1cccnc1 | i | i | i | i
C[C@H](CO)N1C[C@H](C)[C@@H](CN(C)C(=O)Nc2ccc(C(F)(F)F)cc2)Oc2ccc(NC(=O)Cc3cn(C)c4ccccc34)cc2CC1=O | nt | i | nt | nt
SMILES | SR-BI DiI inh | Statin myotox sup | SR-BI uptake up | Vif inh
CCOC(=O)c1oc2cc(O)c(CC)cc2c(=O)c1-c1cscn1 | i | i | i | nt
O=C(C[C@H]1C=C[C@@H](NC(=O)C2CC2)[C@@H](CO)O1)Nc1ccccc1 | nt | i | nt | nt
O=C(COC(=O)c1ccccc1NC(=O)c1ccco1)Nc1ncc(Cl)cc1Cl | i | 94 | i | i
N#Cc1ccc(-c2ccc(F)cc2)nc1SCC(=O)Nc1sc2c(c1C#N)CCC2 | 78 | i | i | i
CCCCNS(=O)(=O)c1ccc(OCC(=O)OC)cc1 | i | nt | i | i
CNC(=O)c1cccc(NC(=O)c2cc(-c3ccccc3)nc3c2cnn3C(C)C)c1 | 82 | i | i | i
O=C(COC(=O)c1cc([N+](=O)[O-])ccc1N1CCOCC1)Nc1ncc(Cl)cc1Cl | 86 | i | nt | i
Cc1cc(C)nc(SCC(=O)NC2=NN=C(c3ccc(Br)cc3)CS2)n1 | i | 145 | i | i
COc1cc(C(=O)Nc2cccc(S(=O)(=O)N3CCCC3)c2)c([N+](=O)[O-])cc1OC | 74 | i | i | i
CC(=O)C1=C(C)NC(SCc2cccc([N+](=O)[O-])c2)=C(C#N)C1c1ccco1 (configuration not stated) | i | 143.4 | i | i
CCOC(=O)CSc1nc2sc3c(c2c(=O)n1-c1ccc(OC)cc1)CCN(C)C3 | i | i | i | i
COc1cc(/C=C2\NC(=S)N(C)C2=O)ccc1OCc1ccccc1F | 77 | i | i | i
C[C@H](CO)N1C[C@H](C)[C@@H](CN(C)C(=O)Nc2ccc3c(c2)OCO3)Oc2c(NC(=O)C3CCOCC3)cccc2C1=O | nt | i | nt | nt
CNC(=O)c1ccc(-c2sc3nc(N4CCOCC4)c4c(c3c2N)CCCC4)o1 | 86.8 | nt | i | i
COc1cc(Br)cc(/C=C/c2ccc3cccc(O)c3n2)c1OC | i | i | i | i
Cc1ccc(-c2cnc3c(c2)C(=O)N([C@@H](C)CO)C[C@@H](C)[C@H](CN(C)CC2CCOCC2)O3)cc1 | nt | i | nt | nt
Cc1ccc(NC(=O)COc2ccc(S(=O)(=O)N3CCOCC3)cc2)cc1 | i | 151.6 | i | i
COc1ccc(S(=O)(=O)N2CC[C@@H]3[C@H](CO)Nc4ccc(C#Cc5cccnc5)cc4[C@@H]32)cc1 | nt | i | nt | nt
Cc1nn(-c2ccccc2)c(C)c1/C=N\N1CCN(c2ccc(Cl)cc2)CC1 | 80 | nt | i | i
COc1ccc(S(=O)(=O)N(C)C[C@@H]2Oc3ccc(NC(=O)Cc4cn(C)c5ccccc45)cc3CC(=O)N([C@H](C)CO)C[C@@H]2C)cc1 | nt | i | nt | nt
COc1ccc(CCNC(=O)c2ccc3c(c2)N(Cc2ccccc2)CCS3)cc1OC | i | i | i | i
O=C(c1ccccc1)c1cc2ccccc2oc1=O | i | i | i | i
CNC(=O)c1ccc(-c2sc3nc(N4CCOCC4)c4c(c3c2N)CC(C)(C)OC4)o1 | i | i | i | i
COc1ccc(CCNC2CCN(C)CC2)cc1OC | i | 111.6 | i | i
O=C(C[C@@H]1C=C[C@H](NC(=O)c2ccc(F)cc2)[C@H](CO)O1)NCCc1ccccc1 | nt | i | nt | nt
Nc1nc(-c2ccco2)nn1C(=O)CCc1ccccc1 | i | 113 | i | i
NC(=O)CC(NC(=O)c1ccc(Br)cc1)c1ccc(NC2CCCCCC2)c([N+](=O)[O-])c1 (configuration not stated) | i | i | i | 70
COCCNC(=S)Nc1cc2oc3ccccc3c2cc1OC | 93 | nt | i | nt
Cc1ccc(S(=O)(=O)N(C)c2ccc(OCC(=O)NCC3(N(C)C)CCCCC3)cc2)cc1 | 83 | i | i | i

From PubChem BioAssay
